Data published in ChEMBL document CHEMBL1147940, “Differential receptor binding characteristics of consecutive phenylalanines in micro-opioid specific peptide ligand endomorphin-2” (Bioorg Med Chem, 2007).
Residues, ends and D or L forms follow the SMILES beside them.

Tests used:
[1] = target: Opioid receptors; mu & delta (Rattus norvegicus) (UniProt P33533+P33535); test: Selectivity for rat mu opioid receptor over rat delta opioid; type: protein assay
Procedure, shortened: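 Ratio of IC50 values from [3H]deltorphin II (delta) and [3H]DAGO (mu) displacement on rat brain membranes. Each used 0.25 nM tracer, 60 min incubation at room temperature in Tris-HCl pH 7.55 with 0.1% BSA and bacitracin, and filtration with scintillation counting.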

Mu-type opioid receptor = Mu-type opioid receptor (Rattus norvegicus, UniProt P33535); test: Displacement of [3H]DAGO from mu opioid receptor in rat brain membrane; type: cell membranes
[2] = target: Delta-type opioid receptor (Rattus norvegicus, UniProt P33533); test: Displacement of [3H]deltorphin2 from delta opioid receptor in rat brain membrane; type: cell membranes
Delta-type opioid receptor, sequence (P33533 whole entry): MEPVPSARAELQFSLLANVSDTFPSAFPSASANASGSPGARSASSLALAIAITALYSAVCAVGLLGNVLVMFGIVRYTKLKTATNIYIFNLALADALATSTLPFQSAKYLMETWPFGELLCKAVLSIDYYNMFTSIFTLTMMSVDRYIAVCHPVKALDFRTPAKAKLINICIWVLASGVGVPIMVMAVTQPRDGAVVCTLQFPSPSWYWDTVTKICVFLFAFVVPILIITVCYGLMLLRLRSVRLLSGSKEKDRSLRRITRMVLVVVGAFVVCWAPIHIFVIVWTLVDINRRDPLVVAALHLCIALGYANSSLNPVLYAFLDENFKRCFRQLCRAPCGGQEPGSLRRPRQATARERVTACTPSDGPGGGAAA

Mu-type opioid receptor, sequence (P33535 whole entry): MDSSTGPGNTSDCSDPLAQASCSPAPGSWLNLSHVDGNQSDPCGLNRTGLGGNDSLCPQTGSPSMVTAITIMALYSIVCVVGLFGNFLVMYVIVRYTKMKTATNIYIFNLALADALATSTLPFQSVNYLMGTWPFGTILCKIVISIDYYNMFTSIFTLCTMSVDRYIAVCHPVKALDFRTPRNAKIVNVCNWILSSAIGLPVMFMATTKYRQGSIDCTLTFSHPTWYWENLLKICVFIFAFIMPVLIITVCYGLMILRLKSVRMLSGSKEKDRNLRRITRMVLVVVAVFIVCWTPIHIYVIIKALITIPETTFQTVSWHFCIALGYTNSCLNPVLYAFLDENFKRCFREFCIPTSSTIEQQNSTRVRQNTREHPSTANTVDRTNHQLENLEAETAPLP
Opioid receptors; mu & delta (Rattus norvegicus), sequence (P33533 whole entry, looked up): as the sequence (P33533 whole entry) above
Opioid receptors; mu & delta (Rattus norvegicus), sequence (P33535 whole entry, looked up): as the sequence (P33535 whole entry) above

Compound `NC(=O)[C@H](Cc1c(F)c(F)c(F)c(F)c1F)NC(=O)[C@H](Cc1ccccc1)NC(=O)[C@@H]1CCCN1C(=O)[C@@H](N)Cc1ccc(O)cc1` has a Ratio IC50 [1] of 1000, an IC50 (Mu-type opioid receptor) of 0.00274 µM and an IC50 [2] of 8.04 µM.

`NC(=O)[C@H](Cc1ccccc1)NC(=O)[C@H](Cc1c(F)c(F)c(F)c(F)c1F)NC(=O)[C@@H]1CCCN1C(=O)[C@@H](N)Cc1ccc(O)cc1` showed a Ratio IC50 [1] of 1000, an IC50 (Mu-type opioid receptor) of 0.0117 µM and an IC50 [2] of 11.7 µM.

In the case of `C[C@H](NC(=O)[C@@H]1CCCN1C(=O)[C@@H](N)Cc1ccc(O)cc1)C(=O)N[C@@H](Cc1ccccc1)C(N)=O` (H-YPAF-NH2), the IC50 (Mu-type opioid receptor) is reported as 3.81 µM.

For `C[C@H](NC(=O)[C@H](Cc1ccccc1)NC(=O)[C@@H]1CCCN1C(=O)[C@@H](N)Cc1ccc(O)cc1)C(N)=O` (H-YPFA-NH2), the IC50 (Mu-type opioid receptor) was 0.0854 µM.

Work on `NC(=O)[C@H](Cc1c[nH]cn1)NC(=O)[C@H](Cc1ccccc1)NC(=O)[C@@H]1CCCN1C(=O)[C@@H](N)Cc1ccc(O)cc1` (H-YPFH-NH2) yielded an IC50 (Mu-type opioid receptor) of 0.138 µM and an IC50 [2] of over 1000 µM.

With `NCCCC[C@H](NC(=O)[C@H](Cc1ccccc1)NC(=O)[C@@H]1CCCN1C(=O)[C@@H](N)Cc1ccc(O)cc1)C(N)=O` (H-YPFK-NH2) the IC50 (Mu-type opioid receptor) was 0.408 µM.

In the case of `CC(C)C[C@H](NC(=O)[C@H](Cc1ccccc1)NC(=O)[C@@H]1CCCN1C(=O)[C@@H](N)Cc1ccc(O)cc1)C(N)=O` (H-YPFL-NH2), the IC50 (Mu-type opioid receptor) is reported as 0.062 µM and the IC50 [2] is reported as over 1000 µM.

`CC(C)[C@H](NC(=O)[C@H](Cc1ccccc1)NC(=O)[C@@H]1CCCN1C(=O)[C@@H](N)Cc1ccc(O)cc1)C(N)=O` (H-YPFV-NH2) showed an IC50 (Mu-type opioid receptor) of 0.0765 µM and an IC50 [2] of over 1000 µM.

`NC(=O)[C@H](Cc1c[nH]c2ccccc12)NC(=O)[C@H](Cc1ccccc1)NC(=O)[C@@H]1CCCN1C(=O)[C@@H](N)Cc1ccc(O)cc1` (H-YPFW-NH2) was tested, and the IC50 (Mu-type opioid receptor) was 0.0871 µM and the IC50 [2] was over 1000 µM.

In the case of `NC(=O)[C@H](Cc1ccc(O)cc1)NC(=O)[C@H](Cc1ccccc1)NC(=O)[C@@H]1CCCN1C(=O)[C@@H](N)Cc1ccc(O)cc1` (H-YPFY-NH2), the Ratio IC50 [1] is reported as 5.2, the IC50 (Mu-type opioid receptor) is reported as 0.0622 µM and the IC50 [2] is reported as 54.5 µM.

Work on `NC(=O)[C@H](Cc1ccccc1)NC(=O)[C@H](Cc1c[nH]cn1)NC(=O)[C@@H]1CCCN1C(=O)[C@@H](N)Cc1ccc(O)cc1` (H-YPHF-NH2) yielded an IC50 (Mu-type opioid receptor) of 4.49 µM and an IC50 [2] of over 1000 µM.

`NCCCC[C@H](NC(=O)[C@@H]1CCCN1C(=O)[C@@H](N)Cc1ccc(O)cc1)C(=O)N[C@@H](Cc1ccccc1)C(N)=O` (H-YPKF-NH2) gave an IC50 (Mu-type opioid receptor) of over 1000 µM.

Compound `CC(C)C[C@H](NC(=O)[C@@H]1CCCN1C(=O)[C@@H](N)Cc1ccc(O)cc1)C(=O)N[C@@H](Cc1ccccc1)C(N)=O` (H-YPLF-NH2) has an IC50 (Mu-type opioid receptor) of 0.926 µM and an IC50 [2] of over 1000 µM.

For `CC(C)[C@H](NC(=O)[C@@H]1CCCN1C(=O)[C@@H](N)Cc1ccc(O)cc1)C(=O)N[C@@H](Cc1ccccc1)C(N)=O` (H-YPVF-NH2), the IC50 (Mu-type opioid receptor) was 2.65 µM and the IC50 [2] was over 1000 µM.

`NC(=O)[C@H](Cc1ccccc1)NC(=O)[C@H](Cc1ccc(O)cc1)NC(=O)[C@@H]1CCCN1C(=O)[C@@H](N)Cc1ccc(O)cc1` (H-YPYF-NH2) showed a Ratio IC50 [1] of 5.2, an IC50 (Mu-type opioid receptor) of 1.1 µM and an IC50 [2] of 5.72 µM.

For `NC(=O)[C@H](CC1CCCCC1)NC(=O)[C@H](Cc1ccccc1)NC(=O)[C@@H]1CCCN1C(=O)[C@@H](N)Cc1ccc(O)cc1` (HELM PEPTIDE1{Y.P.F.[Cha].[am]}$$$$V2.0), the Ratio IC50 [1] was 21.3, the IC50 (Mu-type opioid receptor) was 0.917 µM and the IC50 [2] was 11.4 µM.

`CCCC[C@H](NC(=O)[C@H](Cc1ccccc1)NC(=O)[C@@H]1CCCN1C(=O)[C@@H](N)Cc1ccc(O)cc1)C(N)=O` (HELM PEPTIDE1{Y.P.F.[Nle].[am]}$$$$V2.0) showed an IC50 (Mu-type opioid receptor) of 0.0339 µM and an IC50 [2] of over 1000 µM.

For `NC(=O)[C@H](Cc1ccccc1)NC(=O)[C@H](CC1CCCCC1)NC(=O)[C@@H]1CCCN1C(=O)[C@@H](N)Cc1ccc(O)cc1` (HELM PEPTIDE1{Y.P.[Cha].F.[am]}$$$$V2.0), the Ratio IC50 [1] was 21.3, the IC50 (Mu-type opioid receptor) was 0.148 µM and the IC50 [2] was 3.15 µM.

`CCCC[C@H](NC(=O)[C@@H]1CCCN1C(=O)[C@@H](N)Cc1ccc(O)cc1)C(=O)N[C@@H](Cc1ccccc1)C(N)=O` (HELM PEPTIDE1{Y.P.[Nle].F.[am]}$$$$V2.0) was tested, and the Ratio IC50 [1] was 66.1, the IC50 (Mu-type opioid receptor) was 0.23 µM and the IC50 [2] was 15.2 µM.

Compound `C[C@@H](NC(=O)[C@@H](N)Cc1ccc(O)cc1)C(=O)NCC(=O)N(C)[C@@H](Cc1ccccc1)C(=O)NCCO` [DAMGO] has an IC50 [2] of 0.727 µM.
